From ChEMBL document CHEMBL4364240, “Tetracyclines as Inhibitors of Pre-microRNA Maturation: A Disconnection between RNA Binding and Inhibition” (ACS Med Chem Lett, 2019) come the findings set out here.

Active and inactive are the calls of the source. No cut-off for these calls is given here.

For assay [1], the system named is microRNA 21. As to the kind of experiment: Inhibition of Dicer mediated biotinylated pre-miRNA-21 (unknown origin) maturation at 1 mM measured after 15 mins by cat-ELCCA relative to control. The format is nucleic-acid assay. Summed up:
(§1)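 Single-point cat-ELCCA screen at 1.0 mM compound. Recombinant Dicer is used in excess over the pre-miRNA substrate to give enough signal-to-background. The read-out is percent inhibition of processing.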

In assay [2] the target is microRNA 21. As to the kind of experiment: Binding affinity to biotinylated pre-miRNA-21 (unknown origin) by SPR analysis. Type of assay: nucleic-acid assay.
The nature of assay [3]: Inhibition of biotinylated pre-let-7d (unknown origin) maturation at 1 mM preincubated for 15 mins followed by Pre-let-7d addition and measured after 5 hrs by cat-ELCCA. In a few lines: as §1
The nature of assay [4]: Binding affinity to biotinylated pre-let-7d microRNA (unknown origin) by SPR analysis.
The test system of assay [5] is microRNA 21. As to the kind of experiment: […] miR-21 RNA in human HeLA cells transfected with pmir21 vector incubated for 48 hrs by Dual-Glo luciferase assay. Type of assay: cell-based.
The target of assay [6] is microRNA 21. Put plainly: Inhibition of Dicer mediated biotinylated pre-miRNA-21 (unknown origin) maturation preincubated for 15 mins followed by pre-miRNA-21 addition and measured after 5 hrs by cat-ELCCA. The format is nucleic-acid assay. Summed up:
(§2)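 Dose-response cat-ELCCA in which Dicer is in excess over the biotinylated pre-miRNA substrate to ensure adequate signal-to-background. IC50 values are derived from the inhibition curves and reported as 95% confidence intervals.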

The subject of a further assay is Escherichia coli. Put plainly: Inhibition of Escherichia coli RNase 3 dsRBD assessed as inhibition of pre-miRNA-21 maturation incubated for 0.5 to 1 hr.
The subject of assay [7] is microRNA 21. Put plainly: […] miR-21 RNA in human HeLA cells transfected with pmirGLO empty vector incubated for 48 hrs by Dual-Glo luciferase assay. The format is cell-based.
In assay [8] the test system is microRNA 21. Put plainly: Inhibition of Dicer mediated biotinylated pre-miRNA-21 (unknown origin) maturation in presence of 1 to 3 mM MgCl2 preincubated for 15 mins followed by pre-miRNA-21 addition and measured after 5 hrs by cat-ELCCA. Type of assay: nucleic-acid assay.
The test system of assay [9] is microRNA 21. As to the kind of experiment: Inhibition of Dicer mediated biotinylated pre-miRNA-21 (unknown origin) maturation in presence of 1;1 ratio of CaCl2 and MgCl2 preincubated for 15 mins followed by pre-miRNA-21 addition and measured after 5 hrs by cat-ELCCA. Type of assay: nucleic-acid assay.
Assay [10] is described as follows: Inhibition of biotinylated pre-let-7d microRNA (unknown origin) maturation preincubated for 15 mins followed by Pre-let-7d addition and measured after 5 hrs by cat-ELCCA. Summed up: as §2
Assay [11] relates to microRNA 21. Put plainly: Inhibition of Dicer mediated 5'-biotinylated PEG linked pre-miRNA-21 (unknown origin) maturation. The format is nucleic-acid assay.

Regarding `CN(C)c1cc(NC(=O)CNC(C)(C)C)c(O)c2c1C[C@H]1C[C@H]3[C@H](N(C)C)C(O)=C(C(N)=O)C(=O)[C@@]3(O)C(O)=C1C2=O`, the inhibition in the assay on microRNA 21 [1] is 40 to 100%.
For `NC[C@H]1O[C@H](O[C@H]2[C@H](O)[C@@H](O[C@H]3O[C@H](CO)[C@@H](O)[C@H](N)[C@H]3O)[C@H](N)C[C@@H]2N)[C@H](O)[C@@H](O)[C@@H]1O` [KANAMYCIN], the dissociation constant Kd on microRNA 21 [2] (read-out: Kd) is 0.1 to 0.7 µM. Also, the inhibition entry (with microRNA 21 [1]; in assay [3]) was “inactive” throughout.
For `C=C1c2cccc(O)c2C(=O)C2=C(O)[C@]3(O)C(=O)C(C(N)=O)=C(O)[C@@H](N(C)C)[C@@H]3[C@@H](O)[C@H]12` [METHACYCLINE], the Kd is 9.9 µM at microRNA 21 [2] (read-out: Kd) and 17 µM in assay [4] (read-out: Kd). The inhibition with microRNA 21 [1] was in the range of 40 to 100%. Moreover, the outcome with microRNA 21 [5] and with microRNA 21 [7] was inactive. For the same compound, the concentration for half-maximal inhibition (IC50) is 56 to 437 µM against microRNA 21 [6] and 97 to 749 µM in assay [10] (read-out: IC50). The inhibition result with Escherichia coli, with microRNA 21 [8] and in the assay with microRNA 21 [9] was “Active” each time.
The compound `Cc1c2c(c(O)c3c(O)cccc13)C(=O)[C@]1(O)C(=O)C(C(N)=O)=C(O)[C@@H](N(C)C)[C@@H]1C2` returned an inhibition with microRNA 21 [1] of 40 to 100%.
As to `Oc1ccc(-c2csc(Cc3c[nH]c4ccccc34)n2)cc1O`, the IC50 on microRNA 21 [6] is 398 µM; in [10], “Not Active”.
On to `CN[C@@H]1[C@H](O[C@H]2[C@H](O[C@H]3[C@H](O)[C@@H](O)[C@H](N=C(N)N)[C@@H](O)[C@@H]3N=C(N)N)O[C@@H](C)[C@]2(O)C=O)O[C@@H](CO)[C@H](O)[C@H]1O` [STREPTOMYCIN], for which, on microRNA 21 [2] (read-out: Kd), the Kd fell in the range of 0.1 to 0.7 µM. Besides, the inhibition result (in the assay on microRNA 21 [1]; in assay [3]) was “inactive” throughout.
As for `O=c1oc2c(-c3cccc(Cl)c3)cc(O)cc2s1`, the IC50 is 645 µM against microRNA 21 [6] and “Not Active” in assay [10].
With `CC(=O)Oc1cccc2c1C(=O)C1=C(O)[C@]3(OC(C)=O)C(=O)C(C(N)=O)=C(O)[C@@H](N(C)C)[C@@H]3[C@@H](OC(C)=O)[C@@H]1[C@]2(C)OC(C)=O`, the inhibition entry with microRNA 21 [11] was “Active”.
Compound `CN(C)[C@@H]1C(O)=C(C(N)=O)C(=O)[C@@]2(O)C(O)=C3C(=O)c4c(O)cccc4[C@@](C)(O)[C@H]3C[C@@H]12` [TETRACYCLINE] returned an inhibition in the assay on microRNA 21 [1] of 40 to 100%. Further, the outcome in the assay with microRNA 21 [5] and in the assay on microRNA 21 [7] was inactive. In addition, the IC50 at microRNA 21 [6] is 434 to 1000 µM; in assay [10] (read-out: IC50), 421 to 865 µM.
As for `NC(=O)C1=C(O)C[C@@H]2C[C@@H]3Cc4cccc(O)c4C(=O)C3=C(O)[C@]2(O)C1=O` [INCYCLINIDE], the Kd entry (in the assay with microRNA 21 [2]; in assay [4]) was “Not Active” throughout. For the same compound, the concentration for half-maximal inhibition (IC50) against microRNA 21 [6] is 358 to 469 µM; in assay [10] (read-out: IC50), 383 to 775 µM. Further, the inhibition entry (with microRNA 21 [6]; in assay [10]) was “Dose-dependent effect” in each case.
`CN(C)[C@@H]1C(O)=C(C(N)=O)C(=O)[C@@]2(O)C(O)=C3C(=O)c4c(O)ccc(Cl)c4[C@@](C)(O)[C@H]3C[C@@H]12` [CHLORTETRACYCLINE] returned an inhibition with microRNA 21 [1] of 40 to 100%. The IC50 against microRNA 21 [6] lay in the range of 155 to 274 µM; in assay [10] (read-out: IC50), 237 to 307 µM.
Consider `CN1CCN(c2ccc3nc(-c4ccc5nc(-c6ccc(O)cc6)[nH]c5c4)[nH]c3c2)CC1`, for which, on microRNA 21 [2] (read-out: Kd), the dissociation constant Kd lay within 0.1 to 0.7 µM.
For `CN(C)[C@@H]1C(O)=C(C(N)=O)C(=O)[C@@]2(O)C(O)=C3C(=O)c4c(O)cccc4[C@@](C)(O)[C@H]3[C@H](O)[C@@H]12` [OXYTETRACYCLINE], the inhibition in the assay with microRNA 21 [1] was in the range of 40 to 100%. Further, the figures for the IC50 (against microRNA 21 [6]; in [10] (read-out: IC50)) were 200 to 918 µM and 431 to 1020 µM, respectively.
`C[C@H]1c2cccc(O)c2C(=O)C2=C(O)[C@]3(O)C(=O)C(C(N)=O)=C(O)[C@@H](N(C)C)[C@@H]3[C@@H](O)[C@@H]21` [DOXYCYCLINE]: in the assay on microRNA 21 [1], the inhibition was 40 to 100%. In addition, the values for the IC50 (at microRNA 21 [6]; in assay [10] (read-out: IC50)) were 433 to 1410 µM and 433 to 1300 µM, respectively.
For `CN(C)[C@H]1C(O)=C(C(N)=O)C(=O)[C@@]2(O)C(O)=C3C(=O)c4c(O)cccc4[C@@](C)(O)[C@H]3C[C@@H]12`, the inhibition with microRNA 21 [1] lay within 40 to 100%.
`CN(C)[C@@H]1C(O)=C(C(N)=O)C(=O)[C@@]2(O)C(O)=C3C(=O)c4c(O)ccc(Cl)c4[C@@H](O)[C@H]3C[C@@H]12` had an inhibition in the assay with microRNA 21 [1] of 40 to 100%.
Regarding `C=C1c2c(Cl)ccc(O)c2C(=O)C2=C(O)[C@]3(O)C(=O)C(C(N)=O)=C(O)[C@@H](N(C)C)[C@@H]3[C@@H](O)[C@H]12` [MECLOCYCLINE], the values for the dissociation constant (Kd) (at microRNA 21 [2] (read-out: Kd); in assay [4] (read-out: Kd)) were 2.1 µM and 5.8 µM, respectively. In the assay with microRNA 21 [1], the inhibition lay in the range of 40 to 100%. Also, the outcome in the assay on microRNA 21 [5] and in the assay on microRNA 21 [7] was inactive. The IC50 fell in the range of 62 to 196 µM on microRNA 21 [6] and 80 to 240 µM in [10] (read-out: IC50).
`O=c1nc(/C=C/c2ccc(O)c(O)c2)oc2ccccc12`: the half-inhibitory concentration (IC50) against microRNA 21 [6] was 692 µM; in assay [10] it was “Not Active”.
The matching figures for `Nc1ccc(-c2nc3cc(-c4nc5ccccc5o4)ccc3[nH]2)cc1`: 229 µM and “Not Active”.
As to `NC[C@@H]1O[C@H](O[C@H]2[C@@H](O)[C@H](O[C@@H]3[C@@H](O)[C@H](N)C[C@H](N)[C@H]3O[C@H]3O[C@H](CN)[C@@H](O)[C@H](O)[C@H]3N)O[C@@H]2CO)[C@H](N)[C@@H](O)[C@@H]1O` [FRAMYCETIN], on microRNA 21 [2] (read-out: Kd), the equilibrium dissociation constant (Kd) lay in the range of 0.1 to 0.7 µM. Moreover, the inhibition result (in the assay with microRNA 21 [1]; in assay [3]) was “inactive” throughout.
Turning to `COc1ccc(-c2cc(-c3cc(OC)ccc3O)[nH]n2)cc1`, the IC50 was 148 µM on microRNA 21 [6] and “Not Active” in [10].
`CN(C)c1ccc(O)c2c1C[C@H]1C[C@H]3[C@H](N(C)C)C(O)=C(C(N)=O)C(=O)[C@@]3(O)C(O)=C1C2=O` [MINOCYCLINE] came in with an inhibition in the assay on microRNA 21 [1] of 40 to 100%. For the same compound, the IC50 against microRNA 21 [6] was in the range of 305 to 539 µM; in assay [10] (read-out: IC50) it was 437 to 744 µM.
As to `CN1c2ccccc2C(C)(C)C12C=Cc1cc(O)ccc1O2` (centres undefined), the results for the 50% inhibitory concentration (IC50) (at microRNA 21 [6]; in assay [10]) were 15 µM and “Not Active”, respectively.
With `CN1CCN(c2ccc3[nH]c(-c4ccc5[nH]c(-c6ccc(O)cc6)nc5c4)nc3c2)CC1`, the inhibition result (in the assay with microRNA 21 [1]; in assay [3]) was “inactive” in each case.
